Usually inhibition stands for the drop in the measured response relative to a control, in per cent. Read a high inhibition as a response far below the control. Broadly, the IC50 is the midpoint of a concentration-inhibition curve. A low value points to higher potency.

*1 amine or outer side, *2 acyl side, *3 side chain or, on linkers, in order; H or OH if unused. Where a SMILES comes first, the peptide text is derived from it. Bridges are numbered along the chain shown (N, C = ends). [ ]: non-standard residue; d: D form. The star is where a group is joined. X1 = NC1=N[C@@H]([C@H](N[*:1])C(=O)[*:2])C[C@H](O)N1; ΔAla(Z-3-ureido) = NC(=O)N/C=C(\N)C(=O)O; AMC = Cc1cc(=O)oc2cc(N*)ccc12; β3hOrn = NCCC[C@H](N)CC(=O)*; Dap = NC[C@H](N)C(=O)O

The results in this text go back to ChEMBL document CHEMBL1133723, “Developing a dynamic pharmacophore model for HIV-1 integrase” (J Med Chem, 2000).

Assay [1] deals with Human immunodeficiency virus type 1 integrase (Human immunodeficiency virus 1) (UniProt Q7ZJM1). The note with it: at 200 µM.
The target is the same in assay [2]. Put plainly: Inhibition against HIV-1 integrase at 25 uM. The method in brief:
(§1)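 Integration reaction with HIV-1 integrase, run as in an earlier published method except for the detection step. The integration product was detected with digoxygenin-labelled oligonucleotides and an anti-digoxygenin antibody conjugated to horseradish peroxidase. Compounds were tested at 1 mM, 200 µM and 25 µM.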

For assay [3] the target is unchanged. To be noted: at 1 mM.
In assay [4] the target is T1, Human immunodeficiency virus type 1 integrase (Human immunodeficiency virus 1, UniProt Q7ZJM1).
In assay [5] the target is T1, Human immunodeficiency virus type 1 integrase. This is another data set of the same source.
Assay [6] has as its target Human immunodeficiency virus type 1 integrase (Human immunodeficiency virus 1) (UniProt Q7ZJM1). Put plainly: Inhibitory activity against HIV-1 integrase at 1 mM. The method in brief:
as §1

Assay [7] shares this target. Put plainly: Inhibitory activity against HIV-1 integrase at 200 uM. The method in brief: as §1

On to `O=C(O[C@@H]1Cc2c(O)cc(O)cc2O[C@@H]1c1cc(O)c(O)c(O)c1)c1cc(O)c(O)c(O)c1`, for which the inhibition in assay [1], in assay [2] and in assay [3] was above 50% each time.

Regarding `O=C(/C=C\c1ccc(O)c(O)c1)OC1CC(O)(C(=O)O)CC(OC(=O)/C=C\c2ccc(O)c(O)c2)C1O` (stereo not drawn), the IC50 in assay [4] stood at 660 nM; in assay [5], 640 nM.

As to `OC[C@H]1O[C@@H](SC2O[C@H](CO)[C@H](O)[C@H](O)[C@H]2O)[C@H](O)[C@@H](O)[C@H]1O` (stereo partly drawn), the inhibition in assay [1] and in assay [3] was below 50% throughout.

On to `O=C(/C=C\c1ccc(O)c(O)c1)OC1CC(OC(=O)/C=C\c2ccc(O)c(O)c2)(C(=O)O)CC(O)C1O` (stereo not drawn), for which the IC50 in assay [4] came out at 1080 nM; in assay [5], 680 nM.

`N/N=C(\S)Nc1ccc(N/C(S)=N/N)cc1`: the inhibition in assay [1] is below 50%; in assay [2], below 50%; in assay [3], above 50%.

As for `O=c1c(O)cccc2cc(O)c(O)c(O)c12` [PURPUROGALLIN], it took 2100 nM to reach half-maximal inhibition in assay [5] (IC50).

Turning to `OC[C@H]1O[C@H](OC[C@H]2OC(O)[C@H](O)[C@@H](O)[C@@H]2O)[C@H](O)[C@@H](O)[C@@H]1O` (stereo partly drawn), the inhibition in assay [6] and in assay [7] was below 50% throughout.

Turning to `Cc1cccc2c1C(O)=C1C(=O)C3C(O)=C(C(=O)NCNC(CO)(CO)CO)C(=O)[C@@H](N(C)C)[C@@H]3C[C@@H]1C2(C)O` (stereo partly drawn), the IC50 in assay [4] amounted to 500 nM; in assay [5], 1100 nM.

As to `N=C(N)NCCCCNCCCNC(=N)N`, the inhibition in assay [6] and in assay [7] was below 50% each time.

Regarding `CCC1C/C(=N\NC(N)=O)C(NNC(N)=O)C(C)C1` (stereo not drawn), the inhibition in assay [1] and in assay [3] was below 50% in each case.

Regarding `COC(=O)C1(O)C[C@H](O)[C@@H](NC(C)=O)[C@H]([C@H](O)[C@H](O)CO)O1` (stereo partly drawn), the inhibition in assay [6] and in assay [7] was below 50% each time.

For the molecule `O=P(O)(O)O[C@@H]1O[C@H](CO)[C@@H](O)[C@H](O)[C@H]1O`, the inhibition in assay [6] and in assay [7] was below 50% throughout.

For the molecule `O=C(NCNC(=O)NC1C(=O)NC(=O)N1CO)NC1C(=O)NC(=O)N1CO` (stereo not drawn), the inhibition in assay [1] is below 50%; in assay [2] it was below 50%; in assay [3], above 50%.

Regarding `O=C(NC(CO)(CO)CO)C(=O)NC(CO)(CO)CO`, the inhibition in assay [6] and in assay [7] was below 50% in each case.

As for `CN[C@@H]1[C@H](O[C@H]2[C@H](O[C@H]3[C@H](O)[C@@H](O)[C@H](N=C(N)N)[C@@H](O)[C@@H]3N=C(N)N)O[C@@H](C)[C@]2(O)C=O)O[C@@H](CO)[C@H](O)[C@H]1O`, the inhibition in assay [1] and in assay [3] was below 50% each time.

On to `O=C(CNC(=O)NCc1ccoc1)NNC(=O)Nc1cccc(Cl)c1`, for which the inhibition in assay [1] and in assay [3] was below 50% throughout.

For the molecule `O=P(O)(O)O[C@H]1O[C@H](CO)[C@@H](O)[C@H](O)[C@@H]1O`, the inhibition in assay [6] and in assay [7] was below 50% throughout.

For `O=C(/C=C/c1ccc(O)c(O)c1)O[C@H]1[C@H](O)C[C@](O)(C(=O)O)C[C@H]1OC(=O)/C=C/c1ccc(O)c(O)c1` (stereo in doubt; form 2), the concentration for half-maximal inhibition (IC50) in assay [4] is 460 nM; in assay [5], 250 nM.

Regarding `O=C1c2c(O)ccc(O)c2C(=O)c2c(NCCNCCO)ccc(NCCNCCO)c21` [MITOXANTRONE], the IC50 was 8000 nM in assay [4] and 3800 nM in assay [5].

In the case of `OCCNCCNC(O)C(O)CO` (stereo not drawn), the inhibition in assay [1] and in assay [3] was below 50% each time.

In the case of `COC1/C=C/OC2(C)Oc3c(C)c(O)c4c(O)c(c(C=NN5C(C)CN(Cc6ccc([N+](=O)[O-])cc6)CC5C)c(O)c4c3C2=O)NC(=O)/C(C)=C\C=C\C(C)C(O)C(C)C(O)C(C)C(OC(C)=O)C1C` (stereo not drawn), the IC50 in assay [4] was found to be 19700 nM; in assay [5] it was 20600 nM.

Take `CCCNC(=O)NNC(=O)c1ccccc1NC(=O)NCCC`: the inhibition in assay [1] and in assay [3] was below 50% in each case.

With `O=C[C@H](O)[C@@H](O)C(O[C@@H]1O[C@H](CO)[C@H](O)[C@H](O)[C@H]1O)[C@H](O)CO` (stereo partly drawn), the inhibition in assay [1] and in assay [3] was below 50% throughout.

With `OC[C@@H](O)[C@@H](O[C@H]1O[C@H](CO)[C@@H](O)[C@H](O)[C@H]1O)[C@H](O)[C@@H](O)CO`, the inhibition in assay [6] and in assay [7] was below 50% each time.

Turning to `N#C/C(=C\c1ccc(O)c(O)c1)C(=O)NCCCNC(=O)/C(C#N)=C/c1ccc(O)c(O)c1`, the IC50 amounted to 3000 nM in assay [4] and 10000 nM in assay [5].

In the case of `Cc1cc(O)c2c(=O)c3c(O)cc(O)c4c5c(O)cc(O)c6c(=O)c7c(O)cc(C)c8c1c2c(c34)c(c78)c65` [HYPERICIN], inhibition in assay [5] was half-maximal at 10000 nM (IC50).

As to `NC(=O)c1ccccc1NC(=O)Nc1cc(NC(=O)Nc2ccccc2C(N)=O)c(Br)cc1Br`, the inhibition in assay [1] is above 50%; in assay [2], below 50%; in assay [3] it was above 50%.

`O=C1c2ccc(O)c(O)c2C(=O)c2c(O)ccc(O)c21` [QUINALIZARIN]: the IC50 in assay [4] worked out at 1000 nM; in assay [5] it was 4000 nM.

Regarding `C[Si](C)(C)C`, the IC50 in assay [4] amounted to 5000 nM; in assay [5] it was 17000 nM.

Consider `NC(N)=Nc1nc(CSCC/C(N)=N/S(N)(=O)=O)cs1`, for which the inhibition in assay [1] and in assay [3] was below 50% in each case.

For `Cc1cccc2c1C(O)=C1C(=O)C3C(O)=C(C(=O)NCN4CCN(C(=N)N=C(N)N)CC4)C(=O)[C@@H](N(C)C)[C@@H]3C[C@@H]1C2(C)O` (stereo partly drawn), the IC50 in assay [4] was determined as 300 nM; in assay [5], 900 nM.

`O=C(CC(O)CCc1ccc(O)c(O)c1)O[C@H]1Cc2cc(O)c(O)cc2O[C@H]1c1ccc(O)c(O)c1` (stereo partly drawn): the figures for the IC50 in assay [4] and in assay [5] were 1000 nM and 1400 nM, respectively.

Regarding `NCCC[C@H](N)CC(=O)N[C@H]1CNC(=O)[C@H]([C@H]2C[C@H](O)NC(N)=N2)NC(=O)/C(=C/NC(N)=O)NC(=O)[C@H](CO)NC(=O)[C@H](CO)NC1=O` (β3hOrn-[Dap]SS[ΔAla(Z-3-ureido)][X1]; lactam 1-C), the inhibition in assay [1] and in assay [3] was below 50% in each case.

On to `O=C(NCCCCCCNC(=O)NNc1ccccc1)NNc1ccccc1`, for which the inhibition in assay [1] and in assay [3] was below 50% throughout.

For the molecule `Cc1cc(=O)oc2cc(NC(=O)[C@H](CCCN=C(N)N)NC(=O)CN)ccc12` (H-Gly-Arg-{AMC}), the inhibition in assay [1] and in assay [3] was below 50% each time.

`C[C@@H]1O[C@@H](OC2C[C@](O)(C(=O)CO)Cc3c(O)c4c(c(O)c32)C(=O)c2c(O)cccc2C4=O)C[C@H](N)[C@@H]1O` (stereo partly drawn): the IC50 was 4100 nM in assay [4] and 2300 nM in assay [5].

On to `CC(C)C[C@@H](C=O)NC(=O)N[C@H](C(=O)N[C@@H](CCC(N)=O)C(=O)N[C@@H](C)C=O)[C@@H]1CCN=C(N)N1`, for which the inhibition in assay [1] and in assay [3] was below 50% throughout.

In the case of `CC(=O)NC1=C(O)C[C@@](O)(C(=O)O)O[C@H]1[C@@H](O)[C@H](O)CO`, the inhibition in assay [6] and in assay [7] was below 50% throughout.

The molecule `O=c1oc2c(O)c(O)cc3c(=O)oc4c(O)c(O)cc1c4c23` [ELLAGIC ACID] registered an IC50 in assay [5] of 5100 nM.

For `CN[C@@H]1[C@H](OC2[C@@H](OC3[C@@H](N=C(N)N)[C@H](O)[C@@H](N=C(N)N)[C@H](O)[C@H]3O)O[C@@H](C)[C@]2(O)CO)O[C@@H](CO)[C@H](O)[C@H]1O` (stereo partly drawn), the inhibition in assay [6] and in assay [7] was below 50% throughout.

For `O=C(CCc1ccc(O)c(O)c1)c1ccc(O)c(O)c1O`, the values for the IC50 in assay [4] and in assay [5] were 1000 nM and 1700 nM, respectively.

As for `N=C(N)NCCCC(NC(N)=O)C(=O)O` (single isomer, unassigned), the inhibition in assay [1] and in assay [3] was below 50% in each case.

With `OC[C@@H](O)[C@@H](O)[C@H](O)c1cnc([C@@H](O)[C@H](O)[C@H](O)CO)cn1`, the inhibition in assay [6] and in assay [7] was below 50% in each case.

`N[C@H]1[C@@H](OP(=O)(O)O)O[C@H](CO)[C@H](O)[C@@H]1O`: the inhibition in assay [6] and in assay [7] was below 50% in each case.

`CCNC(=O)[C@H](CCCCN(N)N)NC(=O)CNC(=O)[C@H](CC(C)C)NC(=O)[C@@H](NC(=O)[C@H](O)[C@@H](O)[C@H](O)[C@H](O)CO)C(C)C`: the inhibition in assay [1] and in assay [3] was below 50% throughout.

Take `COc1cccc2c1C(=O)c1c(O)c3c(c(O)c1C2=O)C[C@@](O)(C(=O)CO)C[C@@H]3O[C@H]1C[C@H](N)[C@H](O)[C@H](C)O1` [DOXORUBICIN]: the results for the IC50 in assay [4] and in assay [5] were 2400 nM and 900 nM, respectively.

For the molecule `Cc1cccc2c1C(O)=C1C(=O)C3C(O)=C(C(=O)NNC4(C(=O)O)CCCC4)C(=O)[C@@H](N(C)C)[C@@H]3C[C@@H]1C2(C)O` (stereo partly drawn), the IC50 was 3600 nM in assay [4] and 1200 nM in assay [5].

As for `O=C(/C=C/c1ccc(O)c(O)c1)O[C@H]1[C@H](O)C[C@](O)(C(=O)O)C[C@H]1OC(=O)/C=C/c1ccc(O)c(O)c1` (stereo in doubt; form 1), the IC50 came to 540 nM in assay [4] and 790 nM in assay [5].

For `O=c1c(O)c(-c2ccc(O)c(O)c2)oc2cc(O)c(O)c(O)c12` [QUERCETAGETIN], the IC50 in assay [4] turned out to be 600 nM; in assay [5] it was 1300 nM.

Consider `OCC(CO)(CO)NCCCNC(CO)(CO)CO`, for which the inhibition in assay [6] and in assay [7] was below 50% in each case.

Consider `O=C(/C=C\c1ccc(O)c(O)c1)OC1C(O)CC(OC(=O)/C=C\c2ccc(O)c(O)c2)(C(=O)O)CC1O` (stereo not drawn), for which the values for the IC50 in assay [4] and in assay [5] were 7800 nM and 9500 nM, respectively.
